Test results: ChEMBL document CHEMBL5120861, “Short peptide pharmacophores developed from protein phosphatase-1 disrupting peptides (PDPs)” (Bioorg Med Chem, 2022)
Active and inactive are the calls of the source. The rule behind the calls is not given here. Where a SMILES comes first, the peptide text is derived from it. [ ]: non-standard residue; d: D form. NMeR = CN[C@@H](CCCNC(=N)N)C(=O)O; hArg = N=C(N)NCCCC[C@H](N)C(=O)O; β3hR = N=C(N)NCCC[C@H](N)CC(=O)O; Gly(cPr) = N[C@H](C(=O)O)C1CC1; Orn = NCCC[C@H](N)C(=O)O

What was measured:
[1] = (§1) Disruption of PP1 holoenzyme (unknown origin) interaction with protein inhibitor 2 assessed as increase in PP1 phosphatase activity by measuring increase in fluorescence using DiFMUP as substrate enzyme preincubated with I2 for ten mins followed by compound treatment for 20 mins followed by substrate addition by fluorescence based analysis; design: species or system Homo sapiens
[2] = system: HeLa; assay: Induction of calcium release in human HeLa cells and measured for 30 mins by fluorescent Ca2+-indicator dye Fluo-4 based fluorescence microscopy; format: functional, cell-based
Summary of the method: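 HeLa Kyoto cells in low-glucose DMEM, 10% FBS, seeded day before to ~80% confluency; loaded with 0.5 μM Fluo-4 in HEPES imaging buffer pH 7.4 (1.2 mM CaCl2) 30 min rt, washed; confocal imaging ex 488/em 516 nm, 2 min baseline, compound added, recorded 30 min; responder cells counted. Calcium-free variant: CaCl2 omitted, 250 μM EGTA.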

[3] = species: Homo sapiens; assay: as §1, with “as substrate at 500 uM enzyme preincubated” for “as substrate enzyme preincubated”
[4] = species: Homo sapiens; assay: Binding affinity to PP1 (unknown origin) assessed as change in entropy at compound to protein molar ratio of 1:1 by isothermal titration calorimetry assay
Summary of the method: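 PP1 dialyzed into 20 mM TrisCl pH 7.4, 200 mM NaCl, 1 mM TCEP, precipitate removed, 19.16 μM (0.72 mg/ml) in the cell. Compound 500 μM in last dialysis buffer, injected 1.8 μl every 2 min at 25°C. Data corrected for dilution heat and fitted for stoichiometry, Kd, ΔH, ΔS.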

[5] = Binding affinity to PP1 (unknown origin) assessed as dissociation constant at compound to protein molar ratio of 1:1 by isothermal titration calorimetry assay; design: species or system Homo sapiens
Summary of the method: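 PP1 dialysed into 20 mM TrisCl pH 7.4, 200 mM NaCl, 1 mM TCEP; precipitate removed, protein concentrated to 19.16 μM (0.72 mg/ml) in cell. Peptide dissolved in final dialysis buffer (also the reference), 500 μM in syringe, 1.8 μl injections every 2 min at 25°C. Data corrected for dilution heat and fitted for Kd and stoichiometry.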

[6] = Binding affinity to PP1 (unknown origin) assessed as binding to RVxF binding site of PP1 by competing with PDP incubated for 60 mins in presence of biotin-PDP2 by ALPHA assay; design: species or system Homo sapiens
Summary of the method: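 His-tagged PP1 200 nM with biotin-PDP2 67 nM in 50 mM TrisCl pH 7.5, 150 mM NaCl, 0.05% Tween 20, 1 mM MnCl2, 0.1% BSA; serial dilutions starting from 10 mM, 60 min rt; then streptavidin-donor and anti-His-acceptor beads at 5 μg/ml final, 90 min rt in dark; excitation 680 nm, emission 570 nm. Non-specific control used 22 nM GST(His-Biotin) instead.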

For `N=C(N)NCCC[C@H](NC(=O)[C@@H](N)CCCCN)C(=O)N[C@H](C(=O)N[C@@H](Cc1c[nH]cn1)C(=O)N[C@@H](Cc1ccccc1)C(N)=O)C1CC1` (H-KR[Gly(cPr)]HF-NH2), the EC50 [1] was 2100 nM and the Activity [2] was “Active”.
In the case of `CC(C)[C@@H](NC(=O)[C@@H](Cc1cnc[nH]1)NC(=O)[C@H](N)Cc1ccccc1)C(=O)N[C@H](CCCNC(=N)N)C(=O)O`, the Activity [3] is reported as “Active”.
For `CC(C)C[C@H](NC(=O)[C@@H](N)CCCNC(=N)N)C(=O)N[C@H](C(=O)N[C@@H](Cc1ccccc1)C(=O)O)[C@@H](C)O` (H-RLTF-OH), the Activity [3] was “Active”.
In the case of `CC(C)[C@H](NC(=O)[C@H](CCCNC(=N)N)N(C)C(=O)[C@@H](N)CCCCN)C(=O)N[C@@H](Cc1cnc[nH]1)C(=O)N[C@@H](Cc1ccccc1)C(N)=O` (H-K[NMeR]VHF-NH2), the EC50 [1] is reported as 4700 nM and the Activity [2] is reported as “Active”.
In the case of `CC(C)[C@H](NC(=O)[C@H](CCCNC(=N)N)NC(=O)C[C@@H](N)CCCNC(=N)N)C(=O)N[C@@H](Cc1cnc[nH]1)C(=O)N[C@@H](Cc1ccccc1)C(N)=O` (H-[β3hR]RVHF-NH2), the EC50 [1] is reported as 3200 nM and the Activity [2] is reported as “Active”.
For `CC(C)[C@H](NC(=O)[C@H](CCCNC(=N)N)NC(=O)[C@@H](N)CCCCN)C(=O)N[C@@H](Cc1cnc[nH]1)C(=O)N[C@@H](Cc1ccccc1)C(N)=O`, the EC50 [1] was 600 nM, the deltaS [4] was 3.94 cal/mol/deg and the Kd [5] was 2100 nM. It also gave an IC50 [6] of 124000 nM.
In the case of `CC[C@H](C)[C@H](NC(=O)[C@@H](N)CCCNC(=N)N)C(=O)N[C@H](C(=O)N[C@@H](Cc1ccccc1)C(=O)O)[C@@H](C)O` (H-RITF-OH), the Activity [3] is reported as “Active”.
With `CC(C)[C@H](NC(=O)[C@H](CCCNC(=N)N)NC(=O)[C@@H](N)CCCN)C(=O)N[C@@H](Cc1c[nH]cn1)C(=O)N[C@@H](Cc1ccccc1)C(N)=O` (H-[Orn]RVHF-NH2) the EC50 [1] was 4100 nM and the Activity [2] was “Active”.
For `CC(C)[C@H](NC(=O)[C@@H](N)CCCNC(=N)N)C(=O)N[C@@H](Cc1ccc(O)cc1)C(=O)N[C@@H](Cc1ccccc1)C(=O)O` (H-RVYF-OH), the Activity [3] was “Active”.
In the case of `CC(C)[C@H](NC(=O)[C@H](CCCCNC(=N)N)NC(=O)[C@@H](N)CCCCN)C(=O)N[C@@H](Cc1cnc[nH]1)C(=O)N[C@@H](Cc1ccccc1)C(N)=O` (H-K[hArg]VHF-NH2), the EC50 [1] is reported as 1700 nM and the Activity ([2]; DDE = dose-dependent effect) is reported as “Dde”.
